Measured values: ChEMBL document CHEMBL4190353, “Synthesis, structure-activity relationships and preliminary mechanism of action of novel water-soluble 4-quinolone-3-carboxamides as antiproliferative agents” (Eur J Med Chem, 2017)
Active and inactive are the calls of the source. No cut-off for these calls is given here.

Assays:
[1] = tested on: HCT-8; assay: Cytotoxicity against human HCT8 cells assessed as reduction in cell viability incubated for 24 hrs by MTT assay; assay type: functional, cell-based; details: HCT-8, 24 h
In short: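 Cells were kept in McCoy's 5A with 10% fetal bovine serum, streptomycin and 100 units·mL⁻¹ penicillin at 37 °C under 5% CO₂/95% air. Viability was read by MTT optical density. IC50 is the concentration that lowers optical density by 50% relative to untreated cells. Values are means with SD of at least three independent determinations.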

[2] = tested on: RKO; assay: Inhibition of colony formation of human RKO cells incubated for 24 hrs by crystal violet staining based photography; assay type: functional, cell-based
In short: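 Cells (HCT116, RKO, HCT116 p53-/-, HCT116 Bax-/-) seeded at 300 per well in 12-well plates for 48 h, then treated 24 h. Drug medium replaced with fresh medium; about 10 days later colonies stained 15 min with crystal violet, photographed and counted. Run in triplicate.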

[3] = tested on: HCT-116; assay: Induction of apoptosis in human HCT116 cells assessed as viable cells level at 2 uM incubated for 24 hrs by Annexin V-FITC/PI staining based cytometry (reference value: 96.6%); assay type: functional
[4] = tested on: HCT-116; assay: Induction of apoptosis in human HCT116 cells assessed as late apoptotic cells level at 2 uM incubated for 24 hrs by Annexin V-FITC/PI staining based cytometry (reference value: 0.5%); assay type: functional
[5] = tested on: HCT-116; assay: Induction of apoptosis in human HCT116 cells assessed as G1 phase cells level at 2 uM incubated for 24 hrs by […]PI staining based cytometry (reference value: 65.2%); assay type: functional
In short: (§1)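 Cells were treated for 24 h, then fixed in 75% ethanol at -20 °C overnight. RNA was digested with 0.2 mg/mL RNase A for 30 min at 37 °C. Cells were stained with 50 µg/mL PI for 30 min in the dark, and DNA content was read by flow cytometry.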

[6] = tested on: HCT-116; assay: Induction of apoptosis in human HCT116 cells assessed as subG1 phase cells level at 4 uM incubated for 24 hrs by […]PI staining based cytometry (reference value: 1%); assay type: functional; in short: as §1
[7] = tested on: HCT-116; assay: Induction of apoptosis in human HCT116 cells assessed as increase in cleaved PARP level at 2 uM incubated for 24 hrs by Western blot method; assay type: functional, cell-based
In short: (§2)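 Lysates were made in SDS buffer (2% SDS, 50 mM Tris-HCl pH 6.8) and quantified by BCA. Equal protein was run on 10% SDS-PAGE and transferred to PVDF. Membranes were blocked in 5% milk, probed overnight at 4 °C for cleaved PARP (1:1000) with GAPDH (1:5000), and detected with HRP secondary antibody and ECL.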

[8] = tested on: HCT-116; assay: Induction of apoptosis in human HCT116 cells assessed as early apoptotic cells level incubated for 48 hrs by Annexin V-FITC/PI staining based cytometry (reference value: 1.1%); assay type: functional
[9] = tested on: HCT-116; assay: Induction of apoptosis in human HCT116 cells assessed as increase in cleaved PARP level incubated for 48 hrs by Western blot method; assay type: functional, cell-based; in short: as §2
[10] = tested on: HCT-116; assay: Induction of apoptosis in Bax-/- human HCT116 cells assessed as increase in cleaved PARP level incubated for 48 hrs by Western blot method; assay type: functional, cell-based; in short: as §2
[11] = tested on: HCT-116; assay: Induction of apoptosis in Bax-/- human HCT116 cells assessed as early apoptotic cells level incubated for 48 hrs by Annexin V-FITC/PI staining based cytometry (reference value: 6.8%); assay type: functional
In short: (§3)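 Cells were plated at 5×10^5 per well and treated once 80% confluent. After trypsinisation and two washes in ice-cold PBS (pH 7.4), cells were stained with Annexin V-FITC and PI for 15 min at room temperature in the dark. Analysis was by flow cytometry. The legend gives vehicle or 4 µM for the p53-/- and Bax-/- lines.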

[12] = tested on: HCT-116; assay: Induction of apoptosis in Bax-/- human HCT116 cells assessed as late apoptotic cells level incubated for 48 hrs by Annexin V-FITC/PI staining based cytometry (reference value: 0.1%); assay type: functional; in short: as §3
[13] = tested on: HCT-116; assay: Induction of apoptosis in Bax-/- human HCT116 cells assessed as viable cells level pre-incubated with 20 uM pan-caspase inhibitor Z-VAD-FMK for 5 hrs followed by compound addition and further incubated for 48 hrs by Annexin V-FITC/PI staining based cytometry (reference value: 92.9%); assay type: functional
[14] = tested on: HCT-116; assay: Induction of apoptosis in Bax-/- human HCT116 cells assessed as early apoptotic cells level pre-incubated with 20 uM pan-caspase inhibitor Z-VAD-FMK for 5 hrs followed by compound addition and further incubated for 48 hrs by Annexin V-FITC/PI staining based cytometry (reference value: 6.8%); assay type: functional; parameters: scale not given: the % may be the effect or the level left
[15] = tested on: HCT-116; assay: Induction of apoptosis in Bax-/- human HCT116 cells assessed as late apoptotic cells level pre-incubated with 20 uM pan-caspase inhibitor Z-VAD-FMK for 5 hrs followed by compound addition and further incubated for 48 hrs by Annexin V-FITC/PI staining based cytometry (reference value: 0.1%); assay type: functional; parameters: scale not given: the % may be the effect or the level left
[16] = tested on: HCT-116; assay: Induction of apoptosis in Bax-/- human HCT116 cells assessed as necrotic cells level pre-incubated with 20 uM pan-caspase inhibitor Z-VAD-FMK for 5 hrs followed by compound addition and further incubated for 48 hrs by Annexin V-FITC/PI staining based cytometry (reference value: 0.2%); assay type: functional; parameters: scale not given: the % may be the effect or the level left
[17] = tested on: HCT-116; assay: Induction of apoptosis in p53-/- human HCT116 cells assessed as early apoptotic cells level at 4 uM incubated for 48 hrs by Annexin V-FITC/PI staining based cytometry (reference value: 2.9%); assay type: functional; in short: as §3
[18] = tested on: HCT-116; assay: Induction of apoptosis in Bax-/- human HCT116 cells assessed as viable cells level at 4 uM incubated for 48 hrs by Annexin V-FITC/PI staining based cytometry (reference value: 95.2%); assay type: functional; in short: as §3
[19] = tested on: HCT-116; assay: […] of ROS generation in human HCT116 cells pre-treated with 7.5 mM GSH for […] followed by 8 uM compound addition and further incubated for 24 hrs by H2DCFDA dye based flow cytometry; assay type: functional, cell-based
In short: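 HCT116 cells pre-treated 5 h with H2O, 7.5 mM L-NAC or 7.5 mM GSH, then exposed to compound for 24 h. Cells collected, washed twice in PBS, and resuspended in serum-free McCoy's 5A with 10 nM H2DCFDA for 20 min at 37 °C in the dark. After two PBS washes, relative ROS measured by flow cytometry.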

[20] = tested on: HCT-116; assay: Inhibition of colony formation of human HCT116 cells pre-treated with 7.5 mM GSH for 2 hrs followed by 16 to 32 uM compound addition and further incubated for 24 hrs and measured after 10 days post dose in fresh medium by crystal violet staining based photography; assay type: functional, cell-based
In short: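 HCT116 seeded at about 300 per well in 12-well plates and grown 2 h. Pre-treated 2 h with H2O, 7.5 mM L-NAC or GSH, then exposed to compound for 24 h. Colonies grown 10 days in fresh medium, stained with crystal violet and counted. Triplicate wells.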

[21] = tested on: HCT-116; assay: Induction of apoptosis in human HCT116 cells assessed as increase in cleaved PARP level pre-treated with 7.5 mM GSH for 6 hrs followed by 4 to 8 uM compound addition and further incubated for 24 hrs by Western blot method; assay type: functional, cell-based

With `CCN(CC)CCCNC(=O)c1cn(CCCc2ccccc2)c2cc(Cl)ccc2c1=O.Cl` the IC50 [1] was 6.82 µM, the inhibition [2] was “Dose-dependent effect” and the Activity [3] was 79.3%. For the same molecule, the Activity [4] was 1.5%, the Activity [5] was 46.7% and the Activity [6] was 14.2%. For the same molecule, the Activity [7] was “Active”, the Activity [8] was 29.4% and the Activity [9] was “Active”. For the same molecule, the Activity [10] was “Active”, the Activity [11] was 33% and the Activity [12] was 1.7%. The Activity [13] was 87.7%, the Activity [14] was 10.2% and the Activity [15] was 0.9%. The Activity [16] was 1.2%, the Activity [17] was 24.8% and the Activity [18] was 71.5%. For the same molecule, the inhibition [19] was “inactive”, the inhibition [20] was “inactive” and the Activity [21] was “inactive”.
